Values belong to the compound of their own block, whether it stands above or below them. Calls of active or inactive are those of the source. The calls are words filed in the database; no cut-off is given here. Where a SMILES comes first, the peptide text is derived from it.
Tests used:
[1] = Binding affinity to HCV envelope glycoprotein E2 by surface plasmon resonance assay; design: species or system Hepacivirus hominis
Outline: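 Surface plasmon resonance on a Biacore 1000 measured binding of E2 protein to the peptides. K_on and K_off were calculated from the association and dissociation phases of the best-fitted binding curves.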

[2] = system: Hepacivirus hominis; assay: Inhibition of HCV envelope glycoprotein E2 to human Huh 7.5.1 cells after 1 hr by flow cytometry relative to control
Outline: (§1)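 E2 protein (0.25 μg) was preincubated with peptide (250 nM, or a concentration series), 120 nM CD81, 50 IU heparin, or combinations in 100 μl PBS for 1 h at 37°C. The mix was added to 1 × 10⁶ Huh-7.5.1 cells for 30 min at 37°C. Cell-bound E2 was stained with anti-E2 polyclonal and PE anti-rabbit IgG and measured by flow cytometry. Percent inhibition was calculated (means ± SEM, 3–4 experiments).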

[3] = system: Hepacivirus hominis; assay: Ratio of binding affinity for HCV 1b envelope glycoprotein E2 to binding affinity for HCV 5a envelope glycoprotein E2
Outline: (§2)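 HepG2 cells stably expressing E1E2 of genotypes 1–6 were established by G418 selection, with parental HepG2 as control. E2 of each genotype was detected with the selected peptide (means ± SEM, three independent experiments).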

[4] = system: Hepatitis C virus; assay: Antiviral activity against HCV 2a JFH-1 in human Huh 7.5.1 cells assessed as inhibition of viral infection at 100 to 500 nM after 4 hrs by Western blotting; assay type: functional, organism-based; conditions: Hepacivirus hominis
Outline: (§3)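 Cells were washed and E2 was read out in two ways. Western blot used anti-E2 with β-actin as the internal control. Immunofluorescence used 4% paraformaldehyde fixation, rabbit anti-E2 with FITC anti-rabbit IgG for 4 h, and PI nuclear stain. Mean fluorescence was measured by confocal microscopy (means ± SEM, three experiments).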

[5] = system: CT26; assay: Inhibition of HCV envelope glycoprotein E2 to […] cells expressing SR-B1 after 1 hr by flow cytometry; assay type: cell-based; conditions: Hepacivirus hominis
[6] = system: Hepacivirus hominis; assay: Ratio of binding affinity for HCV 1b envelope glycoprotein E2 to binding affinity for HCV 4a envelope glycoprotein E2; outline: as §2
[7] = system: Hepatitis C virus; assay: Antiviral activity against HCV 2a JFH-1 in human Huh 7.5.1 cells cytoplasm assessed as inhibition of viral infection at 100 to 500 nM after 4 hrs by RT-PCR analysis; assay type: functional, organism-based; conditions: Hepacivirus hominis, in the assay text read “after overnight incubation” for “after 4 hrs”
Outline: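 Huh-7.5.1 cells (4.5 × 10⁵/well) were co-cultured overnight at 37°C with 200 μl (7 × 10⁷ copies) of JFH-1 HCVcc and peptide at different final concentrations. After washing in DEPC-PBS, total RNA was extracted with Trizol and reverse transcribed. Intracellular HCV RNA was quantified by real-time PCR using 5′ NCR primers and normalized to GAPDH mRNA (means ± SEM, three experiments).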

[8] = system: Hepatitis C virus; assay: Antiviral activity against HCV 2a JFH-1 in human Huh 7.5.1 cells cytoplasm assessed as inhibition of viral infection at 100 to 500 nM after 4 hrs by immunofluorescence staining; assay type: functional, organism-based; conditions: Hepacivirus hominis; outline: as §3
[9] = system: Hepatitis C virus; assay: Binding affinity to HCV in […] healthy human serum after 1 hr by sandwich ELISA; assay type: cell-free; conditions: Hepacivirus hominis
Outline: (§4)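 Sandwich ELISA with wells coated with 0.3 nM peptide and blocked with 2% BSA at 4°C overnight. Serum (100 μl) from HCV antibody/RNA-positive patients (n = 50) or negative healthy donors (n = 55) was incubated 30 min at 37°C. Captured particles were detected with rabbit anti-E2 polyclonal (1:150, 1 h, 37°C), then HRP-labelled reagent, read at A450, and analysed by a nonparametric method.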

[10] = system: Hepacivirus hominis; assay: Ratio of binding affinity for HCV 1a envelope glycoprotein E2 to binding affinity for HCV 3a envelope glycoprotein E2; outline: as §2
[11] = system: Hepacivirus hominis; assay: Ratio of binding affinity for HCV 1b envelope glycoprotein E2 to binding affinity for HCV 3a envelope glycoprotein E2; outline: as §2
[12] = system: CT26; assay: Inhibition of HCV envelope glycoprotein E2 to […] cells expressing CLDN1 after 1 hr by flow cytometry; assay type: cell-based; conditions: Hepacivirus hominis
[13] = system: Hepacivirus hominis; assay: Inhibition of HCV envelope glycoprotein E2 to human Huh 7.5.1 cells after 1 hr by flow cytometry; outline: as §1
[14] = system: Hepatitis C virus subtype 1a; assay: Binding affinity to HCV 1a envelope glycoprotein E2; outline: as §2
[15] = system: Hepacivirus hominis; assay: Ratio of binding affinity for HCV 2a envelope glycoprotein E2 to binding affinity for HCV 3a envelope glycoprotein E2; outline: as §2
[16] = system: Hepatitis C virus; assay: Binding affinity to HCV 1b envelope glycoprotein E2; conditions: Hepatitis C virus subtype 1b; outline: as §2
[17] = system: Hepacivirus hominis; assay: Ratio of binding affinity for HCV 2a envelope glycoprotein E2 to binding affinity for HCV 6a envelope glycoprotein E2; outline: as §2
[18] = system: Hepacivirus hominis; assay: Ratio of binding affinity for HCV 2a envelope glycoprotein E2 to binding affinity for HCV 5a envelope glycoprotein E2; outline: as §2
[19] = system: Hepatitis C virus subtype 6a; assay: Binding affinity to HCV 6a envelope glycoprotein E2; outline: as §2
[20] = system: Hepatitis C virus; assay: Antiviral activity against HCV 2a JFH-1 in human Huh 7.5.1 cells assessed as inhibition of viral infection at 100 to 500 nM after 4 hrs by immunofluorescence staining; assay type: functional, organism-based; conditions: Hepacivirus hominis, in the assay text read “after overnight incubation” for “after 4 hrs”; outline: as §3
[21] = system: Hepacivirus hominis; assay: Ratio of binding affinity for HCV 2a envelope glycoprotein E2 to binding affinity for HCV 4a envelope glycoprotein E2; outline: as §2
[22] = system: CT26; assay: Inhibition of HCV envelope glycoprotein E2 to […] cells expressing OCLN after 1 hr by flow cytometry; assay type: cell-based; conditions: Hepacivirus hominis
[23] = system: Hepacivirus hominis; assay: Ratio of binding affinity for HCV 1a envelope glycoprotein E2 to binding affinity for HCV 4a envelope glycoprotein E2; outline: as §2
[24] = system: Hepatitis C virus JFH-1; assay: Binding affinity to HCV 2a JFH-1 viral particle after 1 hr by indirect ELISA
Outline: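 Wells were coated with 3 × 10⁵ JFH-1 HCVcc particles per well in carbonate buffer pH 9.6 (7 h, 4°C) and blocked with 1% BSA at 4°C overnight. Control culture medium served as comparison. Biotin-labelled peptide at different concentrations was incubated 30 min at 37°C, followed by HRP-streptavidin (1:1,000) for 1 h at 37°C. Signal was developed with o-phenylenediamine and read at A450 (triplicates; six experiments).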

[25] = system: Hepatitis C virus subtype 3a; assay: Binding affinity to HCV 3a envelope glycoprotein E2; outline: as §2
[26] = system: CT26; assay: Inhibition of HCV envelope glycoprotein E2 to […] cells expressing CD81 after 1 hr by flow cytometry; assay type: cell-based; conditions: Hepacivirus hominis
[27] = system: Hepatitis C virus subtype 5a; assay: Binding affinity to HCV 5a envelope glycoprotein E2; outline: as §2
[28] = system: Hepatitis C virus subtype 4a; assay: Binding affinity to HCV 4a envelope glycoprotein E2; outline: as §2
[29] = system: Hepacivirus hominis; assay: Ratio of binding affinity for HCV 1b envelope glycoprotein E2 to binding affinity for HCV 6a envelope glycoprotein E2; outline: as §2
[30] = system: Hepatitis C virus; assay: Binding affinity to HCV in virus infected patient serum after 1 hr by sandwich ELISA; conditions: Hepacivirus hominis; outline: as §4
[31] = system: Hepacivirus hominis; assay: Ratio of binding affinity for HCV 1a envelope glycoprotein E2 to binding affinity for HCV 6a envelope glycoprotein E2; outline: as §2
[32] = system: Hepacivirus hominis; assay: Binding affinity to HCV GST-tagged envelope glycoprotein E2 after 1 hr by ELISA
Outline: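 Indirect ELISA on wells coated with 0.3 nM E2-GST or GST (4°C, 7 h) and blocked with 2% BSA (37°C, 2 h). Biotin-labelled peptide at various concentrations was added for 30 min at 37°C, then HRP-streptavidin (1:1,000) for 1 h at 37°C. Signal was developed with o-phenylenediamine and read at 450 nm.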

[33] = system: Hepacivirus hominis; assay: Ratio of binding affinity for HCV 1a envelope glycoprotein E2 to binding affinity for HCV 5a envelope glycoprotein E2; outline: as §2
[34] = system: Hepatitis C virus subtype 2a; assay: Binding affinity to HCV 2a envelope glycoprotein E2; outline: as §2

Kd ([1]; read-out: Kd): 50 nM | cell-bound E2 remaining [2]: 32%
SMILES: N=C(N)NCCC[C@H](NC(=O)CNC(=O)[C@H](Cc1ccccc1)NC(=O)CN)C(=O)N[C@@H](Cc1ccc(O)cc1)C(=O)N[C@@H](CCCNC(=N)N)C(=O)N[C@@H](CCCNC(=N)N)C(=O)N[C@@H](Cc1cnc[nH]1)C(=O)NCC(=O)N[C@@H](CO)C(=O)N1CCC[C@H]1C(=O)N[C@@H](Cc1c[nH]c2ccccc12)C(=O)O (H-GFGRYRRHGSPW-OH)

Ratio [3]: 2 | Ratio [6]: 2 | Kd ([1]; read-out: Kd): 19 nM | Activity [9]: inactive | Ratio [10]: 2 | Ratio [11]: 2 | inhibition [13]: Dose-dependent effect | Activity [14]: Active | Ratio [15]: 2 | Ratio [17]: 2 | Ratio [18]: 2 | Activity [19]: Active | Ratio [21]: 2 | Ratio [23]: 2 | Activity [24]: Dose-dependent effect | Activity [25]: Active | Activity [27]: Active | Activity [28]: Active | Ratio [29]: 2 | Activity [30]: Active | Ratio [31]: 2 | Activity [32]: Dose-dependent effect | Ratio [33]: 2 | Activity [34]: Active
SMILES: CSCC[C@H](NC(=O)[C@@H](NC(=O)[C@H](CC(C)C)NC(=O)[C@@H]1CCCN1C(=O)[C@H](Cc1c[nH]c2ccccc12)NC(=O)[C@H](CC(N)=O)NC(=O)[C@H](CCCNC(=N)N)NC(=O)[C@H](Cc1cnc[nH]1)NC(=O)[C@H](CCCNC(=N)N)NC(=O)[C@H](C)NC(=O)[C@@H](N)CCSC)C(C)C)C(=O)N[C@H](C(=O)O)C(C)C (H-MARHRNWPLVMV-OH)
Activity [4]: Dose-dependent effect | inhibition [5]: inactive | Activity [7]: Active | Activity [8]: Active | inhibition [12]: inactive | Activity [16]: Active | Activity [20]: Dose-dependent effect | inhibition [22]: inactive | inhibition [26]: Active

Kd [1]: Not Active | cell-bound E2 remaining [2]: 30%
SMILES: CC[C@H](C)[C@H](NC(=O)[C@@H](NC(=O)[C@H](CC(C)C)NC(=O)[C@@H](NC(=O)[C@H](CO)NC(=O)[C@@H](N)CC(C)C)C(C)C)C(C)C)C(=O)N[C@@H](CO)C(=O)N[C@@H](CCSC)C(=O)N[C@@H](Cc1ccccc1)C(=O)N[C@@H](CC(N)=O)C(=O)N[C@@H](C)C(=O)N[C@H](C(=O)O)C(C)C (H-LSVLVISMFNAV-OH)

Kd ([1]; read-out: Kd): 43 nM | inhibition [13]: Dose-dependent effect | cell-bound E2 remaining [2]: 7%
SMILES: CC[C@H](C)[C@H](NC(=O)[C@H](C)NC(=O)[C@@H](N)CCSC)C(=O)NCC(=O)N1CCC[C@H]1C(=O)N[C@@H](Cc1ccc(O)cc1)C(=O)N1CCC[C@H]1C(=O)N[C@@H](C)C(=O)N[C@@H](CS)C(=O)NCC(=O)N[C@@H](CO)C(=O)NCC(=O)O (H-MAIGPYPACGSG-OH)

— ChEMBL document CHEMBL1687759, “Functional selection of hepatitis C virus envelope E2-binding Peptide ligands by using ribosome display” (Antimicrob Agents Chemother, 2010)
